The text below walks through data of ChEMBL document CHEMBL1151906, “Discovery and structure-activity relationships of pentanedioic acid diamides as potent inhibitors of 11beta-hydroxysteroid dehydrogenase type I” (Bioorg Med Chem Lett, 2009).

Values after ≈ are worked out from the molar mass of the structure shown. Where only a bound is given, the exact number is not on record here.

Data set [1] addresses T1, 11-beta-hydroxysteroid dehydrogenase 1 (Homo sapiens, UniProt P28845). Briefly: Inhibition of human recombinant 11beta-HSD1 expressed in Escherichia coli assessed as cortisol level after 150 mins by HTRF assay. For orientation: Time-resolved FRET reads energy transfer from a long-lived donor to a nearby acceptor.
Target sequence in this assay (P28845 whole entry): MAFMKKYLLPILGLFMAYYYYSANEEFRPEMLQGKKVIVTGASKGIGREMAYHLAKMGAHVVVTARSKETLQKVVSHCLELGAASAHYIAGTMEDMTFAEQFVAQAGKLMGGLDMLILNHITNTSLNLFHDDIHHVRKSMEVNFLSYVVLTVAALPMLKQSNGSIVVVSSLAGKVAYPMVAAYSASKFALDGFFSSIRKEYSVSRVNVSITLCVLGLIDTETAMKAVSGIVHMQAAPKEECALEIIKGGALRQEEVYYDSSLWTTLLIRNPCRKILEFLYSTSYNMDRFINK
Data set [2] can be described thus: Solubility in water. Format: physicochemical.
The target of data set [3] is T2, 11-beta-hydroxysteroid dehydrogenase type 2 (Homo sapiens, UniProt P80365).
T2 sequence (P80365 whole entry): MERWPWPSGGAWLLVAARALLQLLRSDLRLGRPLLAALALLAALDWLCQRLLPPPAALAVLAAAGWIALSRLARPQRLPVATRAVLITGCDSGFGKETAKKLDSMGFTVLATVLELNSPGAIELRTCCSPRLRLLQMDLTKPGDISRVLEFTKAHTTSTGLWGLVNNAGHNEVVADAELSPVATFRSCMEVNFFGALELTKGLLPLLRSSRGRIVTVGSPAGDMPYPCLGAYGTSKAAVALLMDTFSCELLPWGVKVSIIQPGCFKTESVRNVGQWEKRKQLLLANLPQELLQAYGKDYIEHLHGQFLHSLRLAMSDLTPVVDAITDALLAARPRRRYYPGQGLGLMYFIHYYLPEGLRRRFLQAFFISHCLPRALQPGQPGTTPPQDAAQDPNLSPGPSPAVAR
Kind of data set: Inhibition of human recombinant 11beta-HSD2 expressed in Escherichia coli assessed as cortisol level after 60 mins by HTRF assay. In outline: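 Enzyme is recombinant human 11β-HSD2 (E. coli-expressed) in 50 mM Tris pH 7.8 with 1 mM MgCl2 and 0.5 mM NAD. Reaction starts with 20 nM cortisol, runs at room temperature, and is stopped with carbenoxolone 10 µM. Cortisol is quantified by HTRF.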

Data set [4] in a line: Drug absorption in rat assessed as recovery of unchanged drug in feces at 0.5 mg/kg, po after 24 hrs. The note with it: faeces, read-out: Drug uptake. Details: dose 0.5 mg/kg, route oral. Format: ADME, organism-based. An outline of the steps: (§1)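 Male rats given a low-dose cassette (cocktail): 0.2 mg/kg i.v. and 0.5 mg/kg p.o.; plasma PK parameters are means of 3 rats. Unchanged drug recovered in faeces collected 0–24 h after each route.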

The nature of data set [5]: Protein binding in human serum. The class given is ADME, cell-free. To be noted: read-out: PB (converted).
Data set [6] can be described thus: Half life in rat plasma at 0.2 mg/kg, iv and 0.5 mg/kg, po. Format: ADME, organism-based. An outline of the steps: as §1
The target in data set [7] is T3, 11-beta-hydroxysteroid dehydrogenase 1 (Mus musculus, UniProt P50172). Kind of data set: Inhibition of 11beta-HSD1 in mouse liver microsome. An outline of the steps:
(§2)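 Liver microsome fractions (2.5 µg) used as the enzyme source. Run in 30 mM Hepes pH 7.4 with 1 mM EDTA, 1 mM G-6P and cortisone/NADPH (200 nM/200 µM). Incubated 150 min at 37 °C, stopped with 18β-glycyrrhetinic acid, cortisol read by HTRF.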
(Microsomes from liver hold many membrane-bound enzymes, among them those of drug oxidation.)

A short description of data set [8]: Volume of distribution at steady state in rat at 0.2 mg/kg, iv and 0.5 mg/kg, po. The class given is ADME, organism-based. To be noted: in vivo, read-out: Vdss. In outline: as §1
A short description of data set [9]: Bioavailability in rat at 0.2 mg/kg, iv and 0.5 mg/kg, po. Format: ADME, organism-based. To be noted: in vivo. In outline: as §1
In data set [10] the target is 11-beta-hydroxysteroid dehydrogenase 1 (Rattus norvegicus, UniProt P16232). Kind of data set: Inhibition of 11beta-HSD1 in rat liver microsome. Format: microsomes. An outline of the steps: as §2
Chain of 11-beta-hydroxysteroid dehydrogenase 1 (Rattus norvegicus, UniProt P16232) (P16232 whole entry): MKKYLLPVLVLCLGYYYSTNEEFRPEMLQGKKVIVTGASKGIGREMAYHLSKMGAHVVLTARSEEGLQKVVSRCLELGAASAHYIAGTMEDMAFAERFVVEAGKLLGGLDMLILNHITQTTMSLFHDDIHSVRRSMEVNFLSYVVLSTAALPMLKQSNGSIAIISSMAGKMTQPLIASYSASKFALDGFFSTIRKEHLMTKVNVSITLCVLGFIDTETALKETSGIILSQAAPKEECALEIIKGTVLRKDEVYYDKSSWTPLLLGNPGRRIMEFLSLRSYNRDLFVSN
Data set [11] addresses T3, 11-beta-hydroxysteroid dehydrogenase 1. Kind of data set: Inhibition of 11beta-HSD1 in mouse 3T3L1 cells assessed as cortisol level by HTRF assay. The class given is cell-based, 3T3-L1. In outline: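 3T3L1 cells differentiated 5 days into adipocytes, then cultured 4 days before 150 min exposure to compound (10^-5–10^-7 M). Cortisol in the culture supernatant is measured by HTRF to give 11β-HSD1 activity.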

A short description of data set [12]: Clearance in rat at 0.2 mg/kg, iv and 0.5 mg/kg, po. The class given is ADME, organism-based. To be noted: in vivo. In outline: as §1
Data set [13] in a line: Drug absorption in rat assessed as recovery of unchanged drug in feces at 0.2 mg/kg, iv after 24 hrs. To be noted: faeces, read-out: Drug uptake. The class given is ADME, organism-based. Details: dose 0.2 mg/kg, route intravenous. An outline of the steps: as §1
In data set [14] the target is T1, 11-beta-hydroxysteroid dehydrogenase 1. To be noted: at 1 µM.
Target sequence in this assay (P28845 whole entry, looked up): as the sequence (P28845 whole entry) above
For data set [15] the target is unchanged. Kind of data set: Inhibition of human 11beta-HSD1.
Target sequence in this assay (P28845 whole entry): as above

A word on the IC50: it is the concentration at which inhibition is half-maximal. For orientation: solubility means how much of the substance goes into solution per volume. Low values mean a poorly soluble substance, high ones a readily soluble substance. A word on the half-life: it is the time needed for the level to fall by half in the phase considered. A word on the bioavailability: it is dose-corrected exposure relative to a reference, in per cent. Read a high bioavailability as much systemic uptake. By inhibition is commonly meant the relative decrease from the control value, in per cent.

T3 sequence (P50172 whole entry): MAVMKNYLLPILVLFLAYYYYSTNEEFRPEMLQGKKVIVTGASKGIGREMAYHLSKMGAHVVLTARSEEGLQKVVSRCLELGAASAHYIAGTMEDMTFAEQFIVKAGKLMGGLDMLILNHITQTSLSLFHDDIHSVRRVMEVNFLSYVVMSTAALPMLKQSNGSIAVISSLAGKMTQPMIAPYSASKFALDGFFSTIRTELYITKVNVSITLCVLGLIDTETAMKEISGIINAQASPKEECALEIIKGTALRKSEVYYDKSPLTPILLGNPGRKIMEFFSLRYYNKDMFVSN

`CC(C)(CC(=O)NC1CC1)CC(=O)N[C@H]1C2CC3CC1C[C@](C(=O)O)(C3)C2`: in data set [1], the concentration for half-maximal inhibition (IC50) is greater than 1 µM.

`CC(C)(CC(=O)NC1CC1)CC(=O)N[C@H]1C2CC3CC1C[C@](C(N)=O)(C3)C2` returned a solubility in data set [2] of 491 µg/mL (≈ 1310 µM). Besides, the IC50 in data set [3] was greater than 10 µM; in data set [1], 0.008 µM; in data set [7] it was 0.01 µM; in [10] it was 0.031 µM; in [11] it was less than 1 µM. The dose excreted at 24 h in data set [4] stood at 50%; in [13], 24%. Besides, the fraction unbound in data set [5] was greater than 0.8. In [6], this compound had a half-life of 36 min. The Vd in data set [8] is 3.1 L/kg. In data set [9], the bioavailability came out at 10%. Also, in data set [12], the clearance is 55 mL/min/kg.

For `CN1CCN(C(=O)CC2(CC(=O)O)CCCC2)CC1`, the inhibition in [14] was 0%.

On to `O=C(CCCC(=O)NC1C2CC3CC(C2)CC1C3)NC1CC1` (stereo unspecified), for which the IC50 in [1] is greater than 1 µM.

As to `CC(C)(CC(=O)NC1CC1)CC(=O)N[C@H]1C2CC3CC1C[C@@](O)(C3)C2`, the half-maximal inhibitory concentration (IC50) in data set [1] worked out at 0.55 µM.

`CC(C)(CC(=O)NC1CC1)CC(=O)N[C@H]1C2CC3CC1C[C@](O)(C3)C2` yielded a solubility in data set [2] of 597 µg/mL (≈ 1710 µM). For the same compound, the IC50 in data set [3] is greater than 10 µM; in data set [1], 0.008 µM; in [7], 0.088 µM; in data set [10], 0.98 µM; in data set [11], less than 0.1 µM. In addition, the dose excreted at 24 h in data set [4] is 22%; in [13], 20%. Further, the fraction unbound in data set [5] is 0.6. In data set [6], this compound showed a half-life of 72 min. Also, the Vd in data set [8] is 2.7 L/kg. For the same compound, the bioavailability in [9] was 30%. In data set [12], the clearance is 30 mL/min/kg.

In [15], `O=C(O)CC1(CC(=O)NCc2ccc(F)cc2Cl)CCCC1` registered a concentration for half-maximal inhibition (IC50) of 1.2 µM.
